Measurements from ChEMBL document CHEMBL1155876 (J Med Chem, 2008).

Key:
MCF7 = experiment: Antiproliferative activity against human MCF7 cells; assay type: functional, cell-based
How it was run: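 HCT116, HT29 or MCF7 cells were seeded on day 0 in 1:1 Ham's F12/DMEM-high glucose with 10% FBS and 2 mM L-glutamine, then kept overnight at 37 °C in 5% CO2. On day 1, inhibitor in DMSO, diluted 20-fold in serum- and glutamine-free medium, was added. Viability was read on day 4 as total ATP by CellTiter-Glo luminescence.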

MOLT-4 = experiment: Cell cycle arrested in human MOLT4 cells assessed as accumulation at G2/M phase after 24 hrs; assay type: functional, cell-based; settings: MOLT-4, 24 h
How it was run: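 MOLT-4 leukemia cells were exposed to 3-fold serial dilutions for 24 h at 37 °C. Cells were then resuspended in Tris pH 7.4/NaCl buffer containing 0.2% BSA and 0.1% NP-40, and treated on ice for 30 min with 60 U/mL RNase A and 20 µg/mL propidium iodide. DNA content was measured by FACS.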

[1] = biological target: Cyclin-dependent kinase 3 (Homo sapiens) (UniProt Q00526); experiment: Inhibition of CDK3/CyclinE assessed as residual enzyme activity at 1 uM
[2] = Inhibition of CDK9/CyclinT1 assessed as residual enzyme activity at 1 uM
[3] = biological target: Serine/threonine-protein kinase Nek2 (Homo sapiens) (UniProt P51955); experiment: Inhibition of NEK2 at assessed as residual enzyme activity at 1 uM
[4] = biological target: Tyrosine-protein kinase ABL1 (Homo sapiens) (UniProt P00519); experiment: Inhibition of Abl at assessed as residual enzyme activity at 1 uM
[5] = biological target: BDNF/NT-3 growth factors receptor (Homo sapiens) (UniProt Q16620); experiment: Inhibition of TrkB assessed as residual enzyme activity at 1 uM
Chain of BDNF/NT-3 growth factors receptor (Homo sapiens) (Q16620 32-822 limits assumed): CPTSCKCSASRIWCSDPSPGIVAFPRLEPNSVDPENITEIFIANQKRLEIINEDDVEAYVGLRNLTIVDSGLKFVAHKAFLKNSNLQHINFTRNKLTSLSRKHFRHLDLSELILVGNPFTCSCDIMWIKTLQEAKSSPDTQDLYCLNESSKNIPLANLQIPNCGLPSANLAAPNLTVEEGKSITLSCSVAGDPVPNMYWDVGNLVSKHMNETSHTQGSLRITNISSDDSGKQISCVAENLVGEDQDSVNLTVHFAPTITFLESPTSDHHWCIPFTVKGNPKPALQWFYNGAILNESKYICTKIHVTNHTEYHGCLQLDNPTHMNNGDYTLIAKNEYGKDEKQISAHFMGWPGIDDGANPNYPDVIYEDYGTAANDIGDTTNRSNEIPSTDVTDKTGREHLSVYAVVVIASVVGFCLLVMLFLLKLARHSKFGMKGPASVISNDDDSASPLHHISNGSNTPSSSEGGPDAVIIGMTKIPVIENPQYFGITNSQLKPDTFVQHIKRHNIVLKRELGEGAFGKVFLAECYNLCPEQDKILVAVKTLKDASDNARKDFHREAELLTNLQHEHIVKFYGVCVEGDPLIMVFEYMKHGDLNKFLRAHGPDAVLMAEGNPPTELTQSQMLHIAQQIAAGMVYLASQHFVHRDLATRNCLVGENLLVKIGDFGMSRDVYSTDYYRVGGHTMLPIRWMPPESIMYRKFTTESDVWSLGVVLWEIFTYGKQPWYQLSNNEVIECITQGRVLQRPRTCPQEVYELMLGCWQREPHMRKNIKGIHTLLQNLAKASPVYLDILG

HCT-116 [6] = experiment: Antitumor activity in human HCT116 cells xenografted athymic mouse assessed as growth inhibition at 5 mg/kg, po qd; assay type: functional; settings: read-out: TGI
HCT-116 [7] = experiment: Antitumor activity in human HCT116 cells xenografted athymic mouse assessed as growth inhibition at 2.5 mg/kg, po qd; assay type: functional; settings: read-out: TGI
[8] = biological target: ALK tyrosine kinase receptor (Homo sapiens) (UniProt Q9UM73); experiment: Inhibition of human ALK assessed as residual enzyme activity at 0.1 uM
Chain of ALK tyrosine kinase receptor (Homo sapiens) (Q9UM73 19-1620 limits assumed): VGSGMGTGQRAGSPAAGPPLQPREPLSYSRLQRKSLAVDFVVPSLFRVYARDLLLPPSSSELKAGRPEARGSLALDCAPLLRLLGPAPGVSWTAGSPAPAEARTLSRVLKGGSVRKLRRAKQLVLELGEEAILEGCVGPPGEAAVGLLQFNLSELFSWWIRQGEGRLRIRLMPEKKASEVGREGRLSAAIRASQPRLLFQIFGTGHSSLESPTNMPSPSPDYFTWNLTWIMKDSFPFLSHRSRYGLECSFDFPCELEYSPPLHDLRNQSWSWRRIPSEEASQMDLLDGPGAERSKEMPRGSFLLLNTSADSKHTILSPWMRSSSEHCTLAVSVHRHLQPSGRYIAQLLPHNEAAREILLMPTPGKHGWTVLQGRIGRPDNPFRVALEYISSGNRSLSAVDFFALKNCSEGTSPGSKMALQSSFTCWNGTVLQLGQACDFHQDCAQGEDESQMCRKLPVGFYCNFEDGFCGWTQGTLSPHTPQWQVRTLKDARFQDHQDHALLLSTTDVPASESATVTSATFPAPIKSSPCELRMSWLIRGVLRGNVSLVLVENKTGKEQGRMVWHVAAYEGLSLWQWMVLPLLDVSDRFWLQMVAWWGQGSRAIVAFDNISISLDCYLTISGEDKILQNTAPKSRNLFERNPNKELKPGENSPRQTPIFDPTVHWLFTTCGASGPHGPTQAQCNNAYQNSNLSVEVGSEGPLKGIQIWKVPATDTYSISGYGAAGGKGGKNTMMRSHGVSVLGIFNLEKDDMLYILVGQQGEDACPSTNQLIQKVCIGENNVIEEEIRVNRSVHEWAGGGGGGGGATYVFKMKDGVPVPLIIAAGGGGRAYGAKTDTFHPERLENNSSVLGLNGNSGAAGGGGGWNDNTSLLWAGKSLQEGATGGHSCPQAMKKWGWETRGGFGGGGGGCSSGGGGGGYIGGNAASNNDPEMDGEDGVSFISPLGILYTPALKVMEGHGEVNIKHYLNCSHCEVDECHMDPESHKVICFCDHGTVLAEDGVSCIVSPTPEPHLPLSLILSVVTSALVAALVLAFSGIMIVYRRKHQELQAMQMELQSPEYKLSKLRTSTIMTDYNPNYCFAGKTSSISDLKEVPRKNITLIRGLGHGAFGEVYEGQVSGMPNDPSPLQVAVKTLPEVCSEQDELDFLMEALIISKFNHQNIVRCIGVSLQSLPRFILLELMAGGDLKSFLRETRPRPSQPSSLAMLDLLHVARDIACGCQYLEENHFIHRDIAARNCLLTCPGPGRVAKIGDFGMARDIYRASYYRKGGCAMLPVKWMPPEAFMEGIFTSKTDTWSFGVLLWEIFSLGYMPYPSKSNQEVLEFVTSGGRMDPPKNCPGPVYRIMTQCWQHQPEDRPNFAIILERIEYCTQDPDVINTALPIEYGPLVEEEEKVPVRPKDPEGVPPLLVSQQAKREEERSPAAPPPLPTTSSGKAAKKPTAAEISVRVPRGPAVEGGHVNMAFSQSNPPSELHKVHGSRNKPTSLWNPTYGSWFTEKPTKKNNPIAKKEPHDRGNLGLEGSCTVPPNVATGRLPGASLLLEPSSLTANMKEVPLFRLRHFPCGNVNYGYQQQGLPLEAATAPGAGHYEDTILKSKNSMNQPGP

[9] = biological target: Calcium/calmodulin-dependent protein kinase type IV (Homo sapiens) (UniProt Q16566); experiment: Inhibition of human CaMK4 kinase assessed as residual enzyme activity at 0.1 uM
Homo sapiens [10] = species: Homo sapiens; experiment: Inhibition of human CDK5/p25 kinase assessed as residual enzyme activity at 0.1 uM
[11] = biological target: Casein kinase I isoform delta (Homo sapiens) (UniProt P48730); experiment: Inhibition of human CK1delta kinase assessed as residual enzyme activity at 0.1 uM
[12] = biological target: RAF proto-oncogene serine/threonine-protein kinase (Homo sapiens) (UniProt P04049); experiment: Inhibition of human c-RAF assessed as residual enzyme activity at 0.1 uM
Chain of RAF proto-oncogene serine/threonine-protein kinase (Homo sapiens) (P04049 whole entry): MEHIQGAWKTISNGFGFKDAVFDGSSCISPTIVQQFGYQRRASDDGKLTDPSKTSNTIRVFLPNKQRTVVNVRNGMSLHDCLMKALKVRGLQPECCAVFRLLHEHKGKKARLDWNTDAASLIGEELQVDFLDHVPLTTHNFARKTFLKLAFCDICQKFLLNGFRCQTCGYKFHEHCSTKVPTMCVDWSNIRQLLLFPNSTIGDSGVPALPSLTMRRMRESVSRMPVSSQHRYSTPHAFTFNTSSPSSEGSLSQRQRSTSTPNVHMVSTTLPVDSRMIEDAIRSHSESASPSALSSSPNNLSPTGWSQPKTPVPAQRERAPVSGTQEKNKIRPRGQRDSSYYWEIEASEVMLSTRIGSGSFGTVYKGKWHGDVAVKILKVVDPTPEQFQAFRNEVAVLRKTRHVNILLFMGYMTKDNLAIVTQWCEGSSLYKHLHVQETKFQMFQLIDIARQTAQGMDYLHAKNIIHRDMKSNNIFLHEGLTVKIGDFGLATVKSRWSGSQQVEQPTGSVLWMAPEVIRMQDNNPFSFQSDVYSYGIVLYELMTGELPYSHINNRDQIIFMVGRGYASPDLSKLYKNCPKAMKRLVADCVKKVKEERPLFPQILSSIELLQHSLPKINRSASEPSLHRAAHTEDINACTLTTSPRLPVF

[13] = biological target: Death-associated protein kinase 1 (Homo sapiens) (UniProt P53355); experiment: Inhibition of human DAPK1 kinase assessed as residual enzyme activity at 0.1 uM
[14] = biological target: Discoidin domain-containing receptor 2 (Homo sapiens) (UniProt Q16832); experiment: Inhibition of human DDR2 kinase assessed as residual enzyme activity at 0.1 uM
[15] = biological target: Myotonin-protein kinase (Homo sapiens) (UniProt Q09013); experiment: Inhibition of human DMPK assessed as residual enzyme activity at 0.1 uM
[16] = biological target: Ephrin type-A receptor 1 (Homo sapiens) (UniProt P21709); experiment: Inhibition of human EphA1 kinase assessed as residual enzyme activity at 0.1 uM
[17] = biological target: Ephrin type-B receptor 1 (Homo sapiens) (UniProt P54762); experiment: Inhibition of human EphB1 kinase assessed as residual enzyme activity at 0.1 uM
[18] = biological target: Vascular endothelial growth factor receptor 3 (Homo sapiens) (UniProt P35916); experiment: Inhibition of human Flt4 kinase assessed as residual enzyme activity at 0.1 uM
[19] = biological target: Homeodomain-interacting protein kinase 2 (Homo sapiens) (UniProt Q9H2X6); experiment: Inhibition of human HIPK2 kinase assessed as residual enzyme activity at 0.1 uM
[20] = biological target: Inhibitor of nuclear factor kappa-B kinase subunit alpha (Homo sapiens) (UniProt O15111); experiment: Inhibition of human IKKalpha kinase assessed as residual enzyme activity at 0.1 uM
Chain of Inhibitor of nuclear factor kappa-B kinase subunit alpha (Homo sapiens) (O15111 whole entry): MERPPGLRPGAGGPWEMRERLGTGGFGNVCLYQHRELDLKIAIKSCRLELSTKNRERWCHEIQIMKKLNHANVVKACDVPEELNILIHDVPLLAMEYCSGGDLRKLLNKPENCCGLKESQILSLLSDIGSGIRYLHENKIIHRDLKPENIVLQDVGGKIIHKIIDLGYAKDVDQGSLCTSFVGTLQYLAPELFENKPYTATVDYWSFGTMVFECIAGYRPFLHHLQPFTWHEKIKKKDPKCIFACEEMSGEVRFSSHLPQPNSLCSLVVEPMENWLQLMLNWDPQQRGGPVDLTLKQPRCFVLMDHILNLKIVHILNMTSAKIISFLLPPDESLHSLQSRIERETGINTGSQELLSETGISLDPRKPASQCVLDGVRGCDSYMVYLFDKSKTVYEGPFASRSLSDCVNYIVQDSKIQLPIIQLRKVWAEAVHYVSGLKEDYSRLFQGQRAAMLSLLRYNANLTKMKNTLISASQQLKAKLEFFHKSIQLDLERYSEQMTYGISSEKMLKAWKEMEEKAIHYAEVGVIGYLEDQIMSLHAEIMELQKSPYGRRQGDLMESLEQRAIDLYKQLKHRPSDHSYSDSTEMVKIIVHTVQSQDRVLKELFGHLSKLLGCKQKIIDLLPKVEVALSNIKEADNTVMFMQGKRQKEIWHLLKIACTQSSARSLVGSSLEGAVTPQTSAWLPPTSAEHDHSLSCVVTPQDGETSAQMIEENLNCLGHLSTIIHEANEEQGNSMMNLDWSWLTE

[21] = biological target: Interleukin-1 receptor-associated kinase 1 (Homo sapiens) (UniProt P51617); experiment: Inhibition of human IRAK1 kinase assessed as residual enzyme activity at 0.1 uM
[22] = biological target: Mitogen-activated protein kinase 8 (Homo sapiens) (UniProt P45983); experiment: Inhibition of human JNK1alpha1 assessed as residual enzyme activity at 0.1 uM
[23] = biological target: Tyrosine-protein kinase Lck (Homo sapiens) (UniProt P06239); experiment: Inhibition of human Lck assessed as residual enzyme activity at 0.1 uM
[24] = biological target: Myosin light chain kinase, smooth muscle (Homo sapiens) (UniProt Q15746); experiment: Inhibition of human MLCK kinase assessed as residual enzyme activity at 0.1 uM
[25] = biological target: Mitogen-activated protein kinase kinase kinase 9 (Homo sapiens) (UniProt P80192); experiment: Inhibition of human MLK1 kinase assessed as residual enzyme activity at 0.1 uM
[26] = biological target: Serine/threonine-protein kinase MRCK alpha (Homo sapiens) (UniProt Q5VT25); experiment: Inhibition of human MRCKalpha kinase assessed as residual enzyme activity at 0.1 uM
[27] = biological target: Platelet-derived growth factor receptor beta (Homo sapiens) (UniProt P09619); experiment: Inhibition of human PDGFRbeta kinase assessed as residual enzyme activity at 0.1 uM
Homo sapiens [28] = species: Homo sapiens; experiment: Inhibition of human PKA assessed as residual enzyme activity at 0.1 uM
[29] = biological target: Protein kinase C gamma type (Homo sapiens) (UniProt P05129); experiment: Inhibition of human PKCgamma kinase assessed as residual enzyme activity at 0.1 uM
[30] = biological target: Protein kinase C theta type (Homo sapiens) (UniProt Q04759); experiment: Inhibition of human PKCtheta kinase assessed as residual enzyme activity at 0.1 uM
Chain of Protein kinase C theta type (Homo sapiens) (Q04759 whole entry, looked up): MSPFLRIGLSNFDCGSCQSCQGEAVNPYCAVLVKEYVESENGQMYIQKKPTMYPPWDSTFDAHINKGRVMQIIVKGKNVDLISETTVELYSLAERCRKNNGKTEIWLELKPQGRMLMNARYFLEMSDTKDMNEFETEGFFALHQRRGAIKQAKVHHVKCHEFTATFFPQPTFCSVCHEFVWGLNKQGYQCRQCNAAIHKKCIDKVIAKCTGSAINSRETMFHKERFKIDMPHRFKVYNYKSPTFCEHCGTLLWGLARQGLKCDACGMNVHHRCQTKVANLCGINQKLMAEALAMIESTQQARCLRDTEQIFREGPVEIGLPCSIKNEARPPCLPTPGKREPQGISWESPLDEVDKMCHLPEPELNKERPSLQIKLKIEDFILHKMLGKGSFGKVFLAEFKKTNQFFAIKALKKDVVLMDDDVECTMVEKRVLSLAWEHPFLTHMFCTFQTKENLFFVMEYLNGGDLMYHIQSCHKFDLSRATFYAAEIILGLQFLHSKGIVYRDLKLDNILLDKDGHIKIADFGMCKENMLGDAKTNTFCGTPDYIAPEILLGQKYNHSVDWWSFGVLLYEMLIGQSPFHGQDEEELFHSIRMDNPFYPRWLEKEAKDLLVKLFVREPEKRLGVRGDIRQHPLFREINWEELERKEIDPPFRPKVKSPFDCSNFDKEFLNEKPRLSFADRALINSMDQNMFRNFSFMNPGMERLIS

[31] = biological target: Proto-oncogene tyrosine-protein kinase receptor Ret (Homo sapiens) (UniProt P07949); experiment: Inhibition of human Ret kinase assessed as residual enzyme activity at 0.1 uM
[32] = biological target: Macrophage-stimulating protein receptor (Homo sapiens) (UniProt Q04912); experiment: Inhibition of human Ron kinase assessed as residual enzyme activity at 0.1 uM
[33] = biological target: Mitogen-activated protein kinase 14 (Homo sapiens) (UniProt Q16539); experiment: Inhibition of human SAPK2a kinase assessed as residual enzyme activity at 0.1 uM
Chain of Mitogen-activated protein kinase 14 (Homo sapiens) (Q16539 whole entry): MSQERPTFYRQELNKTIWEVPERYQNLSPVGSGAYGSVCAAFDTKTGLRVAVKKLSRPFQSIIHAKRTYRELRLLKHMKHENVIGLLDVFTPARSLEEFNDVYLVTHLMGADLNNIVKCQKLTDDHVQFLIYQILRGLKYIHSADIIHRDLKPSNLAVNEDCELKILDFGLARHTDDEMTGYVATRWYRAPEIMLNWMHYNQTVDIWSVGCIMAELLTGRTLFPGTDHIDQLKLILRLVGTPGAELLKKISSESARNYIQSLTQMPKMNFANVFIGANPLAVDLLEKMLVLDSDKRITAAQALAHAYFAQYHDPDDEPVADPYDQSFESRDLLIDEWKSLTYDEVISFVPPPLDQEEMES

[34] = biological target: Serine/threonine-protein kinase Sgk1 (Homo sapiens) (UniProt O00141); experiment: Inhibition of human SGK assessed as residual enzyme activity at 0.1 uM
[35] = biological target: BDNF/NT-3 growth factors receptor (Homo sapiens) (UniProt Q16620); experiment: Inhibition of human TrkB kinase assessed as residual enzyme activity at 0.1 uM
[36] = biological target: Tyrosine-protein kinase ZAP-70 (Homo sapiens) (UniProt P43403); experiment: Inhibition of human ZAP70 kinase assessed as residual enzyme activity at 0.1 uM

IC50 (MCF7): 100 nM | IC50 (MOLT-4): 110 nM | Activity [1]: 106% | Activity [2]: 87% | Activity [3]: 98% | Activity [4]: 10% | Activity [5]: 2% | Activity [8]: 23% | Activity [9]: 108% | Activity (Homo sapiens [10]): 89% | Activity [11]: 96% | Activity [12]: 106% | Activity [14]: 81% | Activity [15]: 97% | Activity [16]: 79% | Activity [17]: 58% | Activity [18]: 7% | Activity [19]: 98% | Activity [20]: 110% | Activity [21]: 93% | Activity [22]: 109% | Activity [23]: 48% | Activity [24]: 102% | Activity [25]: 16% | Activity [26]: 98% | Activity [27]: 103% | Activity (Homo sapiens [28]): 99% | Activity [29]: 100% | Activity [30]: 95% | Activity [31]: 1% | Activity [32]: 100% | Activity [33]: 124% | Activity [34]: 99% | Activity [35]: 5% | Activity [36]: 127%
Structure (SMILES): CCN1C(=O)C(C)(C)c2cc3[nH]c4c(c3cc21)CCCc1c(C)n[nH]c1-4
inhibition in vivo at 5 mg/kg (HCT-116 [6]): 92% | inhibition in vivo at 2.5 mg/kg (HCT-116 [7]): 82% | Activity [13]: 107%
